Assay results as given in PubChem BioAssay AID588696 (Southern Research Specialized Biocontainment Screening …, 2011).
pIC50: −log10 of the molar value. Calls of active or inactive are those of the source.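 The calls were made as follows: active = inhibition of 30% or more at any tested concentration; inactive = the rest.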

Target: Aspartyl aminopeptidase (Homo sapiens) (UniProt Q9ULA0)
Assay: hM18AAP (DNPEP) peptidase activity blockade – biochemical, QFRET fluorogenic readout, recombinant enzyme, counter-screen for PfM18AAP inhibitor project, dose response (AID 588696)
Conditions: H-Glu-NHMec fluorogenic cleavage
Procedure, shortened: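 Material: recombinant human hM18AAP enzyme / Amount: 5 µg/mL enzyme / Also added: 0.1 mM H-Glu-NHMec substrate / Doses: twofold dilution series of compound, top dose 100 µM / Schedule: 90 min reaction, room temperature / Measured by: fluorescence at 370/460 nm / Controls: no-enzyme background wells as low-signal control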

Question: `COc1ccc(-c2csc(-c3ccccc3)n2)cc1OC` was tested. Which inhibition (at 100 µM (top of the series)) did it give?
Answer: Its inhibition is “inactive”.

Question: How did the pIC50 turn out when `Oc1ccc(CCNc2cncc3ccccc23)cc1O` was run?
Answer: Its pIC50 is 4.27.

Question: With `COc1ccc(CNc2c3ccccc3nc3ccccc23)cc1OC` as the molecule, how does the inhibition (at 100 µM (top of the series)) read?
Answer: Its inhibition is “inactive”.

Question: How did the inhibition (at 100 µM (top of the series)) turn out when `COc1ccc(CCN2CCc3ccccc3C2)cc1OC` was run?
Answer: Its inhibition is “inactive”.

Question: With `CCC(C)C(=O)Nc1ccccc1O` (centres undefined) as the molecule, how does the inhibition (at 100 µM (top of the series)) read?
Answer: Its inhibition is “inactive”.

Question: `CCC(C)c1ccc(N)c(O)c1` (centres undefined) was tested. Which pIC50 did it give?
Answer: The pIC50 was 4.35.

Question: How did the inhibition (at 100 µM (top of the series)) turn out when `COc1ccc(CCNc2cncc3ccccc23)cc1OC` was run?
Answer: The inhibition was “inactive”.

Question: Which inhibition (at 100 µM (top of the series)) does the source give for `COc1ccc(CCNc2c3c(nc4ccccc24)CCCC3)cc1OC` here?
Answer: The inhibition was “inactive”.

Question: How did the pIC50 turn out when `Oc1ccc(-c2csc(Cc3cc4ccccc4[nH]3)n2)cc1O` was run?
Answer: The pIC50 was 4.56.

Question: `Cc1c(O)c(=O)ccn1CCNc1c2ccccc2nc2ccccc12` was tested. Which inhibition (at 100 µM (top of the series)) did it give?
Answer: The inhibition was “inactive”.

Question: `O=S1(=O)c2ccccc2-c2cc(-c3nc(-c4ccc(O)c(O)c4)[nH]c3-c3ccccc3)ccc21` was tested. Which pIC50 did it give?
Answer: The pIC50 was 4.34.

Question: `COc1ccc(CCN(C)CCc2ccccc2)cc1OC` was tested. Which inhibition (at 100 µM (top of the series)) did it give?
Answer: Its inhibition is “inactive”.

Question: `COc1ccc(CCCNc2c3ccccc3nc3ccccc23)cc1OC` was tested. Which inhibition (at 100 µM (top of the series)) did it give?
Answer: Its inhibition is “inactive”.

Question: How did the pIC50 turn out when `Cc1c(-c2ccccc2)[nH]c(-c2ccc(O)c(O)c2)[n+]1O` was run?
Answer: The pIC50 was 4.14.

Question: `Oc1ccc(CCNc2c3ccccc3nc3ccccc23)cc1` was tested. Which inhibition (at 100 µM (top of the series)) did it give?
Answer: The inhibition was “inactive”.

Question: With `COc1ccc(CCNC2CCN(Cc3ccccc3)CC2)cc1OC` as the molecule, how does the inhibition (at 100 µM (top of the series)) read?
Answer: The inhibition was “inactive”.

Question: How did the inhibition (at 100 µM (top of the series)) turn out when `COc1ccc(CCN2CCN(C)CC2)cc1OC` was run?
Answer: The inhibition was “inactive”.

Question: `Cc1nc(NCCc2ccc(O)c(O)c2)c2c3c(sc2n1)CCC3` was tested. Which pIC50 did it give?
Answer: The pIC50 was 4.28.

Question: With `COc1ccc(CCN(C)c2ccncc2)cc1OC` as the molecule, how does the inhibition (at 100 µM (top of the series)) read?
Answer: Its inhibition is “inactive”.

Question: Which inhibition (at 100 µM (top of the series)) does the source give for `COc1ccc(CCNc2cccc3ccccc23)cc1OC` here?
Answer: Its inhibition is “inactive”.

Question: For `COc1ccc(CCNc2ccncc2)cc1OC`, which inhibition (at 100 µM (top of the series)) is on record?
Answer: Its inhibition is “inactive”.

Question: How did the inhibition (at 100 µM (top of the series)) turn out when `Cc1c(OCc2ccccc2)c(=O)ccn1CCNc1c2ccccc2nc2ccccc12` was run?
Answer: Its inhibition is “inactive”.

Question: How did the inhibition (at 100 µM (top of the series)) turn out when `COc1cccc(-c2nc(-c3ccc(OC)c(OC)c3)cs2)c1` was run?
Answer: The inhibition was “inactive”.

Question: For `COc1ccc(CCC(=O)O)cc1OC`, which inhibition (at 100 µM (top of the series)) is on record?
Answer: The inhibition was “inactive”.

Question: With `COc1ccc(CC(=O)O)cc1OC` as the molecule, how does the inhibition (at 100 µM (top of the series)) read?
Answer: Its inhibition is “inactive”.

Question: With `CN(CCc1ccc(O)c(O)c1)c1ccnc2ccccc12` as the molecule, how does the pIC50 read?
Answer: Its pIC50 is 4.51.

Question: Which inhibition (at 50 µM (top of the series)) does the source give for `Oc1ccc(CCNc2c3c(nc4ccccc24)CCCC3)cc1O` here?
Answer: Its inhibition is “inactive”.

Question: Which inhibition (at 100 µM (top of the series)) does the source give for `Oc1ccc(CCN2CCc3ccccc3C2)cc1O` here?
Answer: The inhibition was “inactive”.

Question: How did the pIC50 turn out when `CCOc1cccc(-c2nc(-c3ccc(O)c(O)c3)cs2)c1` was run?
Answer: The pIC50 was 4.67.

Question: With `O=C(O)CCCCNc1c2ccccc2nc2ccccc12` as the molecule, how does the inhibition (at 50 µM (top of the series)) read?
Answer: The inhibition was “inactive”.

Question: For `COc1ccc(CCNc2ccc3ccccc3c2)cc1OC`, which inhibition (at 100 µM (top of the series)) is on record?
Answer: The inhibition was “inactive”.

Question: `CC(C)(C)C(=O)OCc1nc(-c2ccc(O)c(O)c2)cs1` was tested. Which pIC50 did it give?
Answer: The pIC50 was 4.48.

Question: How did the pIC50 turn out when `O=C1OCCN1CCc1nc(-c2ccc(O)c(O)c2)cs1` was run?
Answer: Its pIC50 is 4.34.

Question: Which inhibition (at 50 µM (top of the series)) does the source give for `O=c1ccc2cc(O)c(O)cc2o1` here?
Answer: Its inhibition is “inactive”.

Question: Which inhibition (at 100 µM (top of the series)) does the source give for `NCc1cc2c3c(c(=O)oc2c(O)c1O)CCC3` here?
Answer: Its inhibition is “inactive”.

Question: With `Oc1ccc(CCNC2CCN(Cc3ccccc3)CC2)cc1O` as the molecule, how does the inhibition (at 100 µM (top of the series)) read?
Answer: The inhibition was “inactive”.

Question: How did the pIC50 turn out when `O=C1c2ccc3c4c(ccc(c24)C(=O)N1O)CC3` was run?
Answer: Its pIC50 is 4.05.

Question: `O=c1cc(CO)oc(CN2CCCCC2)c1O` was tested. Which inhibition (at 100 µM (top of the series)) did it give?
Answer: The inhibition was “inactive”.

Question: For `COc1ccc(CCN(C)c2ccnc3ccccc23)cc1OC`, which inhibition (at 100 µM (top of the series)) is on record?
Answer: The inhibition was “inactive”.

Question: With `COc1ccc(CCNc2ccnc3ccccc23)cc1OC` as the molecule, how does the inhibition (at 50 µM (top of the series)) read?
Answer: The inhibition was “inactive”.

Question: How did the pIC50 turn out when `Oc1ccc(CCNC(c2ccccc2)c2ccccc2)cc1O` was run?
Answer: The pIC50 was 4.38.

Question: Which inhibition (at 100 µM (top of the series)) does the source give for `Oc1ccc(CCCNc2c3ccccc3nc3ccccc23)cc1O` here?
Answer: Its inhibition is “inactive”.

Question: With `Oc1ccc(CCNc2ccc3ccccc3c2)cc1O` as the molecule, how does the pIC50 read?
Answer: Its pIC50 is 4.47.

Question: `COc1ccc(-c2csc(-c3ccccc3OC)n2)cc1OC` was tested. Which inhibition (at 100 µM (top of the series)) did it give?
Answer: The inhibition was “inactive”.

Question: How did the inhibition (at 100 µM (top of the series)) turn out when `O=C(c1ccco1)N1CCN(Cc2cc(=O)c(O)co2)CC1` was run?
Answer: The inhibition was “inactive”.

Question: With `CN(CCc1ccc(O)c(O)c1)c1ccncc1` as the molecule, how does the inhibition (at 100 µM (top of the series)) read?
Answer: Its inhibition is “inactive”.

Question: Which inhibition (at 100 µM (top of the series)) does the source give for `O=c1cc(CN2CCN(Cc3ccccc3)CC2)c2ccc(O)c(O)c2o1` here?
Answer: The inhibition was “inactive”.

Question: Which inhibition (at 100 µM (top of the series)) does the source give for `CCC(C)C(=O)Nc1ccccc1N` (centres undefined) here?
Answer: Its inhibition is “inactive”.

Question: How did the pIC50 turn out when `Cc1ccc(-c2nc(-c3ccc(O)c(O)c3)cs2)cc1` was run?
Answer: The pIC50 was 4.58.

Question: `NCCNc1c2ccccc2nc2ccccc12` was tested. Which inhibition (at 100 µM (top of the series)) did it give?
Answer: The inhibition was “inactive”.

Question: With `Nc1cc(C(=O)c2ccccc2)ccc1O` as the molecule, how does the pIC50 read?
Answer: The pIC50 was 4.36.

Question: Which inhibition (at 50 µM (top of the series)) does the source give for `O=C(O)CCCNc1c2ccccc2nc2ccccc12` here?
Answer: Its inhibition is “inactive”.

Question: How did the pIC50 turn out when `COc1ccc2c(c1)C(=O)C(N)CC2` (centres undefined) was run?
Answer: Its pIC50 is 4.00.

Question: Which inhibition (at 100 µM (top of the series)) does the source give for `COc1ccc(CCNc2c3ccccc3nc3ccccc23)cc1OC` here?
Answer: The inhibition was “inactive”.

Question: `COc1cccc(CCNc2c3ccccc3nc3ccccc23)c1` was tested. Which inhibition (at 100 µM (top of the series)) did it give?
Answer: The inhibition was “inactive”.

Question: Which inhibition (at 100 µM (top of the series)) does the source give for `COc1ccc(CCNC2CCN(C)CC2)cc1OC` here?
Answer: The inhibition was “inactive”.

Question: Which inhibition (at 100 µM (top of the series)) does the source give for `COc1ccc(-c2nc(-c3ccccc3)c(-c3ccccc3)[nH]2)cc1OC` here?
Answer: Its inhibition is “inactive”.

Question: With `Oc1ccc(CCNc2cccc3ccccc23)cc1O` as the molecule, how does the pIC50 read?
Answer: The pIC50 was 4.52.

Question: For `O=C(c1ccco1)N1CCN(Cc2cc(=O)c(O)c[nH]2)CC1`, which inhibition (at 100 µM (top of the series)) is on record?
Answer: Its inhibition is “inactive”.
